Assay results collected from several papers.
Each line is one published result; the experiments were not run side by side. ≈ marks a conversion by molar mass, not a printed value.

SMILES	test	system	conditions	endpoint	value
CC[C@H](C)[C@H]1C(=O)N[C@H]([C@H](C)O)C(=O)NCC(=O)N[C@@H](CC(C)C)C(=O)N2CCC[C@H]2C(=O)N[C@@H](Cc2ccc(O)cc2)C(=O)N[C@H](CC(C)C)C(=O)N2CCC[C@@H]2C(=O)NCC(=O)N[C@@H](Cc2ccc(O)cc2)C(=O)N1C		aqueous buffer	18 h, pH 7.4	solubility	933 µM (≈ 1020 µg/mL)
COc1cc(C2C3=C(COC3=O)N(CCO)c3cc4c(cc32)CCC4)cc(OC)c1OC (centres unmarked)	general toxicity	female C57BL/6 mouse	intraperitoneal, single dose	MTD	≥ 400 mg/kg
Cl.Cn1c(=O)n(CCCCN2CCC3(CC2)OCc2ccccc23)c2ccccc21		male Sprague-Dawley rat, brain	intravenous, 10 mg/kg	tissue/plasma ratio	0.48
C/C=C1/CN2CC[C@]34C(=C(C(=O)OC)[C@H]1C[C@H]23)Nc1ccccc14		Caco-2	10 µM, 2 h, pH 7.4	Papp A→B	38.1 ×10⁻⁶ cm/s
O=c1c2cc(Cl)c(CO)cc2[nH]c(=S)n1Cc1cncnc1		Caco-2	10 µM, 90 min, pH 7.4	Papp A→B	14 ×10⁻⁶ cm/s
C/C=C1/CN2CC[C@@]34c5cc(O)ccc5N(C)[C@]35OC[C@@]4(C(=O)OC)[C@H]1C[C@H]25		Caco-2	10 µM, 2 h, pH 7.4	Papp B→A	30.9 ×10⁻⁶ cm/s
CC=CCC(C)C1OC(=O)C(C(C)C)N(C)C(=O)C(CC(C)C)N(C)C(=O)C(CC(C)C)N(C)C(=O)C(C)NC(=O)C(C)NC(=O)C(CC(C)C)N(C)C(=O)C(C(C)C)NC(=O)C(CC(C)C)N(C)C(=O)CN(C)C(=O)C(CC)NC(=O)C1NC (centres unmarked)		aqueous buffer	18 h, pH 7.4	solubility	91 µM (≈ 109 µg/mL)
CC(c1cncnc1)n1c(=S)[nH]c2ccc(Cl)cc2c1=O (centres unmarked)		Caco-2	10 µM, 90 min, pH 7.4	Papp B→A	38.4 ×10⁻⁶ cm/s
